# Assay outcomes deposited in PubChem by The Scripps Research Institute Molecular Screening Center.
# This is a sample that favours compounds with a hit; in the whole collection about 2.9% have one here.
# mABHD4 FP: ABHD4 inhibitors, primary screen, biochemical, fluorescence polarization, mouse; purified mABHD4, FP-Rh probe fluorescence polarization; inhibition, % at 8.92 µM; 0.54% of 370,000 active; AID 720543, 2013;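 active means inhibition exceeding the mean over every tested compound plus 3 SD, cut at about 30% in these data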
#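 Test system: mABHD4 protein; Read-out basis: % inhibition; Incubation: 45 min + 60 min at 25 °C; Repeats: single replicate; Technique: fluorescence polarization with parallel and perpendicular emission, 525/598 nm; Compound: 8.92 µM, single dose; Benchmarks: full inhibition S159A mutant plus DMSO, zero as sample-well median.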
# PRMT1 inh: PRMT1 methyltransferase inhibitors, primary screen, biochemical, fluorescence polarization | 1.3% of 370,000 active | inhibition, % at 2.79 µM | recombinant PRMT1, activity-based probe fluorescence polarization | Protein arginine N-methyltransferase 1 (Homo sapiens), Q99873;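 active means inhibition above about 21% made by adding two undisclosed values, limit read from the data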
# PAD4 inh: human PAD4 inhibitors, primary screen, biochemical, fluorescence polarization, 1536-well format; Protein-arginine deiminase type-4 (Homo sapiens), Q9UM07; recombinant PAD4, RCA probe fluorescence polarization; inhibition, % at 6.36 µM; 0.41% of 330,000 active;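 active means percent inhibition above a cutoff equal to the mean of all tested compounds plus 3 SD, cut at about 15% in these data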
# Target sequence (Q9UM07 whole entry, looked up): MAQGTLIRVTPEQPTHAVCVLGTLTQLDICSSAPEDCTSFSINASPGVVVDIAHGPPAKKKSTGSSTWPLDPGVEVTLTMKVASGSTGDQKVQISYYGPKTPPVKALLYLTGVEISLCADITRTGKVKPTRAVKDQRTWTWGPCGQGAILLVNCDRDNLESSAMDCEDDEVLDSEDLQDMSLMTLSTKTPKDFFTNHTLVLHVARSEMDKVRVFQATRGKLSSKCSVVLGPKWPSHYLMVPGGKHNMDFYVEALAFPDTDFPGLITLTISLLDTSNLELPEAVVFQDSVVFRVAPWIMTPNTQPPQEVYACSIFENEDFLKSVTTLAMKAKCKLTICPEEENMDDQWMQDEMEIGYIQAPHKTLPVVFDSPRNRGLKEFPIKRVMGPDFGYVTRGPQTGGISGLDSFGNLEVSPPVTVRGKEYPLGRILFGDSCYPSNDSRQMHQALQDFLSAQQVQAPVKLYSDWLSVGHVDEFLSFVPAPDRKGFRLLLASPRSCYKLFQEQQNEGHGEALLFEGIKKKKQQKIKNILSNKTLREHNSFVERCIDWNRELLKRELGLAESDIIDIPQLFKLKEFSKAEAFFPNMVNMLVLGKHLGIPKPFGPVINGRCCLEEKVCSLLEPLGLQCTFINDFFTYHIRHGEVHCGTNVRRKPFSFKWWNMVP
# SIAE primary: human SIAE inhibitors, primary screen, biochemical, fluorescence polarization, FP-Rh probe, 1536-well HTS; inhibition, % at 9.66 µM; SIAE FP-Rh probe binding; 0.69% of 370,000 active; Sialate O-acetylesterase (Homo sapiens), Q9HAT2;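 active means inhibition above a cutoff: mean of compounds within the control limits plus 3 SD of those, cut at about 17% in these data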
# TCR-CD3 inh: inhibitors of human TCR-CD3 interaction, primary screen, biochemical, fluorescence, TAMRA-labeled TCR probe; 0.37% of 360,000 active; T-cell receptor (TCR); inhibition, % at 9.4 µM; in the data active means inhibition above about 19%;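 further: recombinant mutant TCR 2C K166C tagged with TAMRA read by polarization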
# HTRA1 inh: HTRA1 serine protease inhibitors, primary screen, biochemical, fluorescence polarization, HTS | AID 504803, 2011 | inhibition, % at 5.96 µM | 0.5% of 340,000 active | recombinant HTRA1, FP-rhodamine activity-based probe | Q92743; in the data active means inhibition above about 36%
# mABHD4 conf: ABHD4 inhibitors, retest, confirmation, biochemical, fluorescence polarization, mouse; shares compounds with mABHD4 FP; purified mABHD4, FP-Rh probe fluorescence polarization; inhibition, % at 8.92 µM; 55% of 1,800 active; AID 720658, 2013;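 active means mean inhibition across replicates above the hit cutoff set in the primary screen, cut at about 30% in these data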
# Numbers stand for hits; . = inactive; / = no result given.
SMILES,mABHD4 FP,PRMT1 inh,PAD4 inh,SIAE primary,TCR-CD3 inh,HTRA1 inh,mABHD4 conf
CC1CC1C(=O)N1CCC(Oc2cccnc2)CC1 (centres undefined),.,.,/,.,/,/,/
O=C(O)c1ccccc1Nc1cccc(OCc2ccc3ccccc3n2)c1,36.3,.,.,.,.,.,33.3
C[C@H]1[C@@H](OC(=O)Nc2cccc(C(F)(F)F)c2)CC[C@@]23CCCN2C(=O)CCC[C@@H]13,.,.,/,.,/,/,/
Nc1sc2c(c1C(=O)NCCc1ccccc1)CCCC2,37,36,/,.,.,/,.
CC(=O)Nc1cccc(/C(C)=N/Nc2ccc(S(=O)(=O)Nc3ccccc3C(=O)O)cc2[N+](=O)[O-])c1,42.4,.,/,.,.,.,63.0
COc1cc(NC(=O)c2ccccc2)c(C)cc1NC(=O)CSc1nnc(-c2cnccn2)n1-c1ccc(C)cc1,.,.,/,.,/,/,/
COC(=O)[C@@H](Cc1c[nH]c2ccccc12)NCc1cccc(B(O)O)c1,67.1,.,/,.,.,.,61.3
COc1ccc(C=Nn2c(-c3ccc(F)cc3)n[nH]c2=S)cc1OCc1ccccc1,.,.,/,.,/,/,/
O=C(CSc1nc2ccccc2s1)Nc1ccc(Cl)c(C(=O)O)c1,.,.,.,.,.,.,/
CCCCN1CC[C@H](C)Oc2cc(Br)ccc2S1(=O)=O,.,.,/,.,/,/,/
COc1cc2c(oc(=O)c3cc(C)cc(OC)c32)c2c(C3OC(C)C(O)C(C)(O)C3O)ccc(O)c12 (centres undefined),38,.,/,.,.,.,.
CCOC(=O)/C=C/C(=O)OCc1csc(CC(=O)Nc2ccccc2C)n1,29.9,.,.,.,.,.,39.9
C=CCOC(=O)N[C@H](c1ccc2ccccc2c1)[C@H](C)/C=C/CC(=O)OC,.,.,/,.,/,/,/
CCOc1ccc2[nH]c3c(NCCC(C)C)ncnc3c2c1,38.9,.,/,.,.,.,39.0
c1nc(NCC2CCOC2)c2cc(-c3ccc4c(c3)OCO4)ccc2n1 (centres undefined),.,.,/,.,/,/,/
C#CCNC(=O)C[C@@H]1C[C@@](CCC(=O)OCC)(C(=O)OCC)C2=CCCCN2C1=O,.,.,/,.,/,/,/
COc1ccc(-n2nc3c(=O)[nH][nH]c3cc2=O)cc1,31.5,.,.,.,.,.,42.1
COc1cc(NCc2ccccc2O)c2ncccc2c1,.,.,/,.,.,.,/
COc1ccc(C2C3=C(CC(C)(C)CC3=O)Oc3ncn4nc(-c5cccnc5)nc4c32)cc1 (centres undefined),29.6,.,.,.,.,.,.
[O-]C(=C(C(=S)Nc1cccc2ccccc12)[n+]1cccc(CO)c1)c1ccc(Cl)s1,30,.,/,.,.,.,63
C[C@H]1C(=O)N2[C@@H](C[C@]3(c4c[nH]c5ccccc45)c4ccccc4N(S(=O)(=O)c4ccccc4)[C@H]23)C(=O)N1C,.,.,/,.,/,/,/
COc1ccc(C(C)=NNc2ccc([N+](=O)[O-])cc2S(=O)(=O)Nc2ccccc2C(=O)O)c(OC)c1,.,.,.,.,.,.,/
Cc1cnc(C)c(Nc2nc(C(N)Cc3ccc(F)cc3)cs2)n1 (centres undefined),.,.,/,.,.,/,/
O=C1S/C(=C\c2ccc(O)c([N+](=O)[O-])c2)C(=O)N1c1ccccc1Cl,55,.,.,.,.,.,44
S=c1[nH]nc(C2CCCCC2)n1/N=C/C(Cl)=C\c1ccccc1,.,.,.,.,.,.,/
SMILES,mABHD4 FP,PRMT1 inh,PAD4 inh,SIAE primary,TCR-CD3 inh,HTRA1 inh,mABHD4 conf
O=C(NCc1ccc(C(=O)N2CCCC2)cc1)c1cccc(Br)c1,.,.,/,.,/,/,/
COc1cc(/C=N/NC(=O)[C@H](Cc2c[nH]c3ccccc23)NC(=O)OCC(C)C)cc([N+](=O)[O-])c1O,41,.,.,33,.,.,49
Cc1ccccc1NC(=O)Cc1nc(COC(=O)CCc2ccccc2)cs1,52.6,.,.,.,.,.,48.2
COc1cc(NC(=O)c2cccs2)c(OC)cc1NC(=O)c1cccs1,/,/,.,/,/,.,/
CCc1ccc(Nc2n[n+](-c3ccccc3)c(-c3c(Cl)cccc3Cl)s2)cc1,42,.,.,.,.,.,47
CCOc1ccc(/C=C2\SC(=O)N(c3ccc(O)cc3)C2=O)cc1OC,/,/,.,/,/,/,/
COc1ccc(CN2CCN(Cc3c[nH]c4ccccc34)CC2)c(OC)c1,33,.,/,.,.,.,.
COC(=O)[C@]12CCCCC=C1N(Cc1ccc(OC)cc1)C(=O)[C@@H]2CC(=O)NCc1ccc(OC)c(OC)c1,.,.,/,.,/,/,/
COc1ccccc1NS(=O)(=O)c1ccc(O)c(C(=O)OCc2cccc([N+](=O)[O-])c2)c1,32,.,.,.,.,.,38
Cc1cccc(Oc2ncnc(N)c2[N+](=O)[O-])c1C,.,.,.,.,.,.,/
COc1ccc(C(=O)Oc2cc(OC)cc(OC)c2C(C)=O)cc1,38.1,.,.,.,.,.,41.4
CC1CCN(c2ccc(C(=O)O)cc2NS(=O)(=O)c2ccc(C(C)(C)C)cc2)CC1,42.1,.,/,.,/,/,51.6
COC(=O)C1=C(N)Oc2cc(N(C)C)ccc2C1c1ccccc1OC (centres undefined),47,.,.,.,.,.,.
OC(c1ccc(F)c(F)c1)c1nc(-c2ccncc2)cs1 (centres undefined),.,.,/,.,.,/,/
Cc1ccccc1N1CCN(S(=O)(=O)c2ccc3c(c2)n(C)c(=O)c(=O)n3C)CC1,.,.,/,.,/,/,/
Cc1cccc(NC(=O)CN2C(=O)S/C(=C\c3ccc(O)c([N+](=O)[O-])c3)C2=O)c1,34,.,.,.,.,.,60
CCCCNc1c(-c2ccc(SC3CCCCC3)cc2)nc2ccccn12,43.8,.,.,.,.,.,.
NC(=O)C1(N2CCCCC2)CCN(C2CC(=O)N(Cc3cccs3)C2=O)CC1 (centres undefined),.,.,.,.,.,.,/
O=C1S/C(=C\c2ccc(O)c([N+](=O)[O-])c2)C(=O)N1Cc1cccc([N+](=O)[O-])c1,.,.,.,.,.,/,/
COc1cc2c(cc1NC(=O)CSc1nnc(-c3ccccc3C)n1Cc1ccco1)oc1ccccc12,.,.,/,.,/,/,/
O=C(CCc1nc2ccccc2c(=O)[nH]1)Nc1nc(-c2cccs2)cs1,.,.,.,.,.,.,/
